Reference: ChEMBL document CHEMBL1268822, “Synthesis and biological evaluation of indolyl glyoxylamides as a new class of antileishmanial agents” (Bioorg Med Chem Lett, 2010)
pIC50: −log10 of the molar value.

Columns and labels:
[1] = system: Leishmania donovani; test: Antileishmanial activity against Leishmania donovani amastigotes infected in mouse J774A1 cells assessed as inhibition of parasite growth after 72 hrs by luciferase reporter gene assay; assay type: functional, organism-based; conditions: J774.A1, 72 h
Outline: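 J774A.1 macrophages seeded at 4 × 10⁴ cells/well in RPMI-1640 with 10% fetal calf serum, 37 °C CO₂, 24 h. Stationary-phase promastigotes then added at 4 × 10⁵/well and left to convert to intracellular amastigotes. Medium replaced with compound at 0.62–40 µM for 72 h at 37 °C. Steady Glo luciferase luminescence, growth inhibition relative to untreated controls.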

[2] = Toxicity in mouse J774A1 cells; assay type: cell-based, J774.A1
[3] = (§1) Selectivity index, ratio of CC50 for mouse J774A1 cells to IC50 for Leishmania donovani amastigotes; assay type: functional, J774.A1
Outline: (§2)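 Ratio of CC50 in J-774 A-1 cells to IC50 against L. donovani amastigotes.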

[4] = system: J774.A1; test: as §1; assay type: functional; outline: as §2

| Molecule | pIC50 [1] | CC50 [2] [µM] | Selectivity Index [3] | Selectivity Index [4] |
| --- | --- | --- | --- | --- |
| CCc1ccc([C@@H]2c3[nH]c4ccccc4c3C[C@H](C(=O)OC)N2C(=O)C(=O)c2c[nH]c3ccc(Br)cc23)cc1 | 5.27 | 11.6 | 2.17 |  |
| COC(=O)[C@@H]1Cc2c([nH]c3ccccc23)[C@@H](c2ccc(Cl)cc2)N1C(=O)C(=O)c1c[nH]c2ccc(Br)cc12 | 5.40 | 7.64 | 1.9 |  |
| COC(=O)[C@H]1Cc2c([nH]c3ccccc23)[C@H](c2ccc(C(C)C)cc2)N1C(=O)C(=O)c1c[nH]c2ccc(Br)cc12 | 5.35 | 9.04 | 2.04 |  |
| COC(=O)[C@H]1Cc2c([nH]c3ccccc23)[C@@H](c2ccc(C(C)C)cc2)N1C(=O)C(=O)c1c[nH]c2ccc(Br)cc12 | 5.41 | 7.77 | 1.99 |  |
| sodium stibogluconate |  |  |  | 5.53 |
| COC(=O)[C@@H]1Cc2c([nH]c3ccccc23)[C@@H](c2ccc(Cl)cc2)N1C(=O)C(=O)c1c[nH]c2ccccc12 | 5.36 | 11.3 | 2.6 |  |
| CCc1ccc([C@@H]2c3[nH]c4ccccc4c3C[C@H](C(=O)OC)N2C(=O)C(=O)c2c[nH]c3ccccc23)cc1 | 5.29 | 163 | 31.48 |  |
| COC(=O)[C@H]1Cc2c([nH]c3ccccc23)[C@@H](c2ccc(C(C)C)cc2)N1C(=O)C(=O)c1c[nH]c2ccccc12 | 5.17 | 32.6 | 4.84 |  |
| COC(=O)[C@@H]1Cc2c([nH]c3ccccc23)[C@@H](c2ccccc2Br)N1C(=O)C(=O)c1c[nH]c2ccccc12 | 5.42 | 30.1 | 7.94 |  |
| COC(=O)[C@@H]1Cc2c([nH]c3ccccc23)[C@@H](c2ccc(C)cc2)N1C(=O)C(=O)c1c[nH]c2ccc(Br)cc12 | 5.32 | 8.83 | 1.84 |  |
| COC(=O)[C@@H]1Cc2c([nH]c3ccccc23)[C@H](c2ccc(C)cc2)N1C(=O)C(=O)c1c[nH]c2ccc(Br)cc12 | 5.29 | 10.1 | 1.95 |  |
| CCc1ccc([C@H]2c3[nH]c4ccccc4c3C[C@H](C(=O)OC)N2C(=O)C(=O)c2c[nH]c3ccc(Br)cc23)cc1 | 5.23 | 9.48 | 1.62 |  |
| COC(=O)[C@@H]1Cc2c([nH]c3ccccc23)[C@@H](c2ccccc2Br)N1C(=O)C(=O)c1c[nH]c2ccc(Br)cc12 | 5.39 | 7.25 | 1.77 |  |
| COC(=O)[C@@H]1Cc2c([nH]c3ccccc23)[C@H](c2ccc(C)cc2)N1C(=O)C(=O)c1c[nH]c2ccccc12 | 5.13 | 27.4 | 3.72 |  |
| CCc1ccc([C@H]2c3[nH]c4ccccc4c3C[C@H](C(=O)OC)N2C(=O)C(=O)c2c[nH]c3ccccc23)cc1 | 5.09 | 30.9 | 3.84 |  |
| COC(=O)[C@@H]1Cc2c([nH]c3ccccc23)[C@@H](c2ccc(C)cc2)N1C(=O)C(=O)c1c[nH]c2ccccc12 | 5.17 | 34.4 | 5.07 |  |
| COC(=O)[C@H]1Cc2c([nH]c3ccccc23)[C@H](c2ccc(C(C)C)cc2)N1C(=O)C(=O)c1c[nH]c2ccccc12 | 5.22 | 15.1 | 2.51 |  |
